# Rows were chosen to be rich in hits. Some 2.1% of all compounds tested hit in one or more screens of this group.
# SR-BI HDL uptake = blocks mouse SR-BI lipid uptake from DiI-HDL; ldlA[mSR-BI] CHO cells, DiI-HDL uptake fluorescence, 3 h; hit rate 0.96% among 320,000; AID 488896; inhibition, % at 12.5 µM;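 active = mean replicate inhibition of at least 70% and a set share of replicates each scoring 70 or more; inconclusive = meets just one of the two criteria; inactive = fails both criteria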;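 also: 0% = median of neutral control wells and 100% = median of positive control wells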
# SR-BI DiI-HDL act = enhances SR-BI lipid uptake from DiI-HDL. activation, % at 12.5 µM. CHO ldlA[mSR-BI] cells, DiI-HDL uptake fluorescence, 3 h; 100 = double the neutral-control signal. hit rate 0.096% among 320,000;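 active = mean replicate activation of at least 60% and every replicate at or above 60%; inconclusive = mean or all-replicate condition met, but not both; inactive = mean below 60% and not all replicates reaching 60%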;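 also: 0% = median plate neutral-control signal and 100% = twice that signal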
#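 Material – SR-BI-overexpressing, LDLR-lacking CHO cells · Medium – BSA-supplemented, HEPES-buffered Ham's F12, pH 7.4 · Doses – single concentration · Times – compound with DiI-HDL co-incubation, 3 h at 37 °C · Measured by – bottom-read fluorescence, 550/595 nm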
# dFosB activator = enhances mouse delta FosB homodimer DNA binding; hit rate 0.99% among 340,000; P13346; purified delta FosB, TAMRA-CDK5 oligo fluorescence polarization; percent of positive-control signal above neutral wells; activation, % at 25 µM;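 active = mean activation above about 17%, with every replicate also reaching it, limit read from the data, passing the limit was not always enough; inconclusive = only one of the two conditions met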
# Target sequence (P13346 whole entry, looked up): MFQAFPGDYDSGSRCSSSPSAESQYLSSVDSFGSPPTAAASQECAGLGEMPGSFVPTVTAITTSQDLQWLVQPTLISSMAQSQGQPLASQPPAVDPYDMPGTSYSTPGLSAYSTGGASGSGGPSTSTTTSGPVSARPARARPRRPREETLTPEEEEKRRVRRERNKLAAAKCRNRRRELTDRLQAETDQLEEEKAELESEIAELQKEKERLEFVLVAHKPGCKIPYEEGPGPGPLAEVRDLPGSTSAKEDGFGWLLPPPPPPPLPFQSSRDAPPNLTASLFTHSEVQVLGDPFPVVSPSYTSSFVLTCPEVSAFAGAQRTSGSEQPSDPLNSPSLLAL
# PKA-R1A act = activators of PKA-R1A complex; activation, % at 11.4 µM; PKA-R1A dissociation, Cy5-IP20 fluorescence polarization; scaled: DMSO 0%, 113 µM cGMP 100%; hit rate 0.083% among 340,000;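 active = percent activation above the mean of all tested compounds plus 3 SD, cut at about 19% in these data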;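 also: higher means more PKAc released from R1A so a rise in polarization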
# PKA-R2B activ = activators of human PKA-R2B complex. hit rate 0.079% among 340,000. P22694+P31323. activation, % at 11.4 µM. PKA-R2B holoenzyme dissociation, Cy5-IP20 fluorescence polarization; R2B truncated from residue 108, S112A mutant; 0% DMSO only, 100% 113 µM cGMP;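 active = activation above a cutoff set at the mean over all compounds plus 3 SD, cut at about 18% in these data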;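 also: higher means more holoenzyme dissociation and a rise in polarization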
# CDK5 inh = inhibitors of human CDK5/p35 kinase; Q00535+Q15078; inhibition, % at 10 µM; Recombinant CDK5/p35, ADP-Glo luminescence, 60 min; hit rate 0.01% among 330,000; AID 488839;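 active = highest replicate inhibition of at least 50% and at least 75% of replicates reaching 50%; inconclusive = only one of the two criteria met; inactive = both criteria failed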;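 also: plate controls were DMSO neutral control for no effect and GW8510 at 10 µM for full effect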
# * hit, by the source's call; i = inactive; ? = inconclusive; / = no result given; ! = not confirmed by another sample.
SMILES,SR-BI HDL uptake,SR-BI DiI-HDL act,dFosB activator,PKA-R1A act,PKA-R2B activ,CDK5 inh
CC(=O)Nc1cc2cc(NS(=O)(=O)c3ccc(C)cc3)ccc2oc1=O,-2,2,155*,/,/,-2
CS(=O)(=O)c1ncc(Cl)c(C(=O)Nc2ccc3ccccc3c2)n1,93*,-93,-8,1,1,0
CCOC(=O)/C(=N\Nc1ccc(C(C)=O)cc1)c1csc(Nc2ccccc2)n1,51,-51,-1,5,-1,0
COc1ccccc1Nc1nc(-c2sc(NC(=O)c3ccccc3)nc2C)cs1,59,-59,-1,5,-10,0
O=C(c1ccccc1O)N1N=C(C(F)(F)F)CC1(O)c1ccc([N+](=O)[O-])cc1 (stereo not drawn),71*,-71,-11,-3,4,0
CC(=O)c1c(C)[nH]c(C(=O)OCc2cccc(Cl)c2)c1C,71*,-71,-24,-6,-9,1
CCOc1cccc(CNc2ccc(O)cc2)c1OCc1ccc(Cl)cc1Cl,80*,-80,-20,3,-4,-2
O=C(N/C=N/OCc1ccc(Cl)cc1Cl)NOCc1ncc(C(F)(F)F)cc1Cl,83*,-83,-2,-13,-7,2
Oc1ccc2ccccc2c1/C=N/Nc1nnc(-c2ncc[nH]2)c2ccccc12,136*,-136,11,-2,-6,-1
COc1ccc(CN(C(=O)c2cc3ccccc3oc2=O)C2CCS(=O)(=O)C2)cc1OC (stereo not drawn),3,-3,-4,7,2,0
N/C(=N\OC(=O)C1CCCCC1)c1ccc(Br)cc1,/,/,-9,14,9,2
O=C(Nc1ccc(Cl)c(Cl)c1)Nc1nnc(CC2=CCCCC2)s1,15,-15,5,-13,-3,0
O=C(O)c1cccc(NC(=S)NC(=O)c2cccc(OCc3ccccc3)c2)c1,-68,68*,0,-6,-8,1
Cc1cc(NC(=O)c2cc(-c3ccccc3C)nc3ccccc23)no1,45,-45,1,-16,3,-1
CCOC(=O)C1CCCN(C(=O)c2cc(CN3C(=O)c4ccccc4C3=O)ccc2OC)C1 (stereo not drawn),-40,40,-7,-14,-10,1
C[C@H](CO)N1C[C@H](C)[C@@H](CN(C)S(=O)(=O)c2ccccc2)Oc2c(NC(=O)Nc3ccccc3)cccc2C1=O,-6,6,-6,-1,3,-2
COc1ccc(N2CCN(C(=O)C(Cc3ccccc3)n3cccc3)CC2)cc1 (stereo not drawn),29,-29,-8,-7,4,-2
FC(F)(F)c1cccc(NC(=S)N(CCCN2CCCC2)Cc2cccn2Cc2ccc(Cl)cc2)c1,-36,36,45*,-4,-1,2
Cc1cc(C)n(Cc2ccc(C(=O)N/N=C/c3ccc(-c4ccc([N+](=O)[O-])cc4)o3)o2)n1,104*,-103,4,13,-2,2
COc1cc([N+](=O)[O-])ccc1NC(=O)NCc1ccco1,72*,-72,-5,-4,-2,0
CCCCOc1ccccc1NC(=O)CC1SC(=NCC)N(CC)C1=O (stereo not drawn),84*,-84,-2,-4,-5,1
CCN1C(=O)/C(=C\C=C2/C=CC=CN2CC)SC1=S,-21,21,25*,4,-2,2
CCOC(=O)N1CCN(S(=O)(=O)c2ccc(C(=O)NNc3nc4c(C)cccc4s3)cc2)CC1,102*,-102,-18,5,8,-3
Cc1cc(OCc2ccc(F)cc2)nc(-c2ccccc2O)n1,78*,-78,-1,-3,1,-2
Oc1ccccc1-c1nc(NC2CCCC2)c2ccccc2n1,82*,-82,-11,-8,-6,1
SMILES,SR-BI HDL uptake,SR-BI DiI-HDL act,dFosB activator,PKA-R1A act,PKA-R2B activ,CDK5 inh
CC(=O)c1cccc(NC(=O)c2cccc(S(=O)(=O)N3CCOCC3)c2)c1,/,/,-1,-16,6,1
COc1cc(C(=O)Oc2ccccc2/C=N/NC(=O)c2ccc(C)c(Cl)c2)cc(OC)c1OC,115*,-115,-3,1,6,-5
Cc1cc(Cl)ccc1NC(=O)C1CCCN1C(=O)c1cccs1 (stereo not drawn),-36,36,-3,3,1,-1
COc1cccc(-c2cc(C(F)(F)F)n3nc(C(=O)Nc4c(C)n(C)n(-c5ccccc5)c4=O)cc3n2)c1,78*,-78,-3,2,-7,1
FC(F)(F)c1ccc(C2Nc3cccc4cccc(c34)N2)cc1,42,-42,-2,3,2,2
CCCOc1cccc(C(=O)NC(=S)Nc2cccc(NC(=O)c3ccccc3Cl)c2)c1,81*,-81,3,-11,-6,3
O=C(c1ccco1)N1CCN(Cc2csc(-c3ccccc3Cl)n2)CC1,-1,1,-11,6,-9,1
CC1CCN(S(=O)(=O)N2CCC(C(=O)NCc3ccc(F)cc3Cl)CC2)CC1,/,/,/,-11,-3,/
O=C(Nc1cccc(-c2csc(Nc3cccc(C(F)(F)F)c3)n2)c1)c1ccccc1,78*,-78,0,-4,-10,-3
COc1ccc(-c2csc(N(C)C(=O)c3ccco3)n2)cc1,13,-13,0,8,3,0
CC(Nc1nc(-c2cccnc2)nc2ccccc12)c1ccc(F)cc1 (stereo not drawn),/,/,-11,0,11,-1
Cc1cc(C)n(-c2cc(N3CCOCC3)nc(-c3ccccc3)n2)n1,85*,-85,-14,-11,-10,-2
Cc1cc(Nc2ccc(Br)cc2)nc(-c2ccccc2O)n1,75*,-75,13,3,-1,0
CCN(CC)CCCNc1nc2cc(OC)c(OC)cc2c2nc(-c3ccccc3)nn12,-17,17,181*,5,-10,0
O=C(CCCN1C(=O)/C(=C\c2cccc(Br)c2)SC1=S)Nc1cccnc1,35,-26,13,-6,-5,-2
COc1ccc(NC(=O)CCc2nc3ccccc3c(=O)[nH]2)cc1S(=O)(=O)N1CCCCC1,7,-7,-19,3,-8,0
Cc1ccc(Nc2nc(N)c3ccccc3n2)cc1Cl,-5,5,28*,-3,2,5
Clc1ccc2c(NCCNC3CCCCC3)ccnc2c1,-26,26,45*,-3,10,-1
N#Cc1sc2nc(-c3cccs3)cc(-c3ccc(F)cc3)c2c1N,82*,-82,-6,-10,-4,-1
Cc1ccccc1NC(=O)Cn1cnc2c(oc3ccccc32)c1=O,3,-3,0,0,0,0
CCOc1ccc(NC(=O)CN2CCN(CC(=O)Nc3ccc(F)cc3)CC2)cc1,53,-53,-2,2,-7,0

# From PubChem
